Data set [1] concerns the target Mitogen-activated protein kinase kinase kinase kinase 5 (Homo sapiens) (UniProt Q9Y4K4). In words: Inhibition of wild-type human partial length MAP4K5 (M1 to P297 residues) expressed in Escherichia coli BL21 assessed as residual activity at 1000 nM after 30 mins by Kinomescan method relative to control.
Data set [2] deals with Ephrin type-B receptor 4 (Homo sapiens) (UniProt P54760). Kind of data set: Inhibition of wild-type human partial length EPHB4 (H585 to G892 residues) expressed in Escherichia coli BL21 assessed as residual activity at 1000 nM after 30 mins by Kinomescan method relative to control.
Data set [3] has as its target Ephrin type-A receptor 4 (Homo sapiens) (UniProt P54764). Kind of data set: Inhibition of wild-type human partial length EPHA4 (T601 to R897 residues) expressed in Escherichia coli BL21 assessed as residual activity at 1000 nM after 30 mins by Kinomescan method relative to control.
Data set [4] deals with Cyclin-dependent kinase 8 (Homo sapiens) (UniProt P49336). Kind of data set: Inhibition of wild-type human partial length CDK8 (M1 to T360 residues) expressed in Escherichia coli BL21 assessed as residual activity at 1000 nM after 30 mins by Kinomescan method relative to control.
Sequence of Cyclin-dependent kinase 8 (Homo sapiens) (P49336 whole entry, the tested form may be a part): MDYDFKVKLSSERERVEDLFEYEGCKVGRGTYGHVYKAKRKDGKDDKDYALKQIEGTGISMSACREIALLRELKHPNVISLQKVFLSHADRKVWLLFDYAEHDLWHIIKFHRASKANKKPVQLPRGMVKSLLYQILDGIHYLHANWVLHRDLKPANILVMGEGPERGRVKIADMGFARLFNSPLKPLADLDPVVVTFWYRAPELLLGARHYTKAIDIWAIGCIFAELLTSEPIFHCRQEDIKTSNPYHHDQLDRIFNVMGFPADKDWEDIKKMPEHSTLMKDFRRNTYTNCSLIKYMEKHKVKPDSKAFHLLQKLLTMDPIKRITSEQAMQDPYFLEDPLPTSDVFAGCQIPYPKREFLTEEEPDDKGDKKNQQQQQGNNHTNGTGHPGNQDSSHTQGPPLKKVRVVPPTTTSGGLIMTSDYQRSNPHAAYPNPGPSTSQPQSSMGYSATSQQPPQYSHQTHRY
For data set [5], the target named is RAF proto-oncogene serine/threonine-protein kinase (Homo sapiens) (UniProt P04049). In words: Inhibition of wild-type human partial length RAF1 (I330 to T640 residues) expressed in Escherichia coli BL21 assessed as residual activity at 1000 nM after 30 mins by Kinomescan method relative to control.
Data set [6] addresses Cytoplasmic tyrosine-protein kinase BMX (Homo sapiens) (UniProt P51813). Kind of data set: Inhibition of wild-type human full length BMX (M1 to H675 residues) expressed in Escherichia coli BL21 assessed as residual activity at 1000 nM after 30 mins by Kinomescan method relative to control. In outline:
(§1)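 Single-point screen at a fixed 1 µM, run within a 456-kinase DiscoveRx KINOMEscan panel. Each kinase's read-out is Percent Control, i.e. signal relative to a control without compound. Hits were scored by a Percent Control < 35 cut-off, and an S(35) selectivity score was calculated across the non-mutant kinases.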

Data set [7] concerns the target Hormonally up-regulated neu tumor-associated kinase (Homo sapiens) (UniProt P57058). In words: Inhibition of wild-type human partial length HUNK (A31 to K354 residues) expressed in Escherichia coli BL21 assessed as residual activity at 1000 nM after 30 mins by Kinomescan method relative to control.
Data set [8] has as its target Atypical kinase COQ8B, mitochondrial (Homo sapiens) (UniProt Q96D53). In words: Inhibition of wild-type human full length ADCK4 (M1 to S544 residues) expressed in Escherichia coli BL21 assessed as residual activity at 1000 nM after 30 mins by Kinomescan method relative to control. In outline: as §1
Data set [9] has as its target Myosin light chain kinase 2, skeletal/cardiac muscle (Homo sapiens) (UniProt Q9H1R3). Kind of data set: Inhibition of wild-type human partial length MYLK2 (D258 to K570 residues) expressed in Escherichia coli BL21 assessed as residual activity at 1000 nM after 30 mins by Kinomescan method relative to control.
Data set [10] deals with Mitogen-activated protein kinase kinase kinase 20 (Homo sapiens) (UniProt Q9NYL2). Kind of data set: Inhibition of wild-type human partial length ZAK (M1 to L331 residues) expressed in Escherichia coli BL21 assessed as residual activity at 1000 nM after 30 mins by Kinomescan method relative to control.
Data set [11] has as its target Dual specificity protein kinase CLK1 (Homo sapiens) (UniProt P49759). In words: Inhibition of wild-type human full length CLK1 (M1 to I484 residues) expressed in Escherichia coli BL21 assessed as residual activity at 1000 nM after 30 mins by Kinomescan method relative to control. In outline: as §1
The target in data set [12] is Cyclin-dependent kinase-like 3 (Homo sapiens) (UniProt Q8IVW4). Kind of data set: Inhibition of wild-type human partial length CDKL3 (M1 to D327 residues) expressed in Escherichia coli BL21 assessed as residual activity at 1000 nM after 30 mins by Kinomescan method relative to control.
Data set [13] addresses Phosphatidylinositol 4,5-bisphosphate 3-kinase catalytic subunit beta isoform (Homo sapiens) (UniProt P42338). Kind of data set: Inhibition of wild-type human partial length PIK3CB (P118 to S1070 residues) expressed in HEK293 cells assessed as residual activity at 1000 nM after 30 mins by Kinomescan method relative to control. The format is cell-based.
In data set [14] the target is Ephrin type-B receptor 3 (Homo sapiens) (UniProt P54753). Kind of data set: Inhibition of wild-type human partial length EPHB3 (Q599 to T928 residues) expressed in Escherichia coli BL21 assessed as residual activity at 1000 nM after 30 mins by Kinomescan method relative to control.
In data set [15] the target is Rho-associated protein kinase 2 (Homo sapiens) (UniProt O75116). Kind of data set: Inhibition of wild-type human partial length ROCK2 (M1 to T431 residues) expressed in HEK293 cells assessed as residual activity at 1000 nM after 30 mins by Kinomescan method relative to control. The format is cell-based.
Data set [16] concerns the target Misshapen-like kinase 1 (Homo sapiens) (UniProt Q8N4C8). In words: Inhibition of wild-type human partial length MINK (M1 to K312 residues) expressed in HEK293 cells assessed as residual activity at 1000 nM after 30 mins by Kinomescan method relative to control. In kind it is cell-based.
Data set [17] has as its target VEGFR2 (vascular endothelial growth factor receptor 2) (Homo sapiens, UniProt P35968). Kind of data set: Inhibition of wild-type human partial length VEGFR2 (R787 to P1253 residues) expressed in HEK293 cells assessed as residual activity at 1000 nM after 30 mins by Kinomescan method relative to control. In kind it is cell-based. Particulars: read-out: Activity.
For data set [18], the target named is Serine/threonine-protein kinase PAK 1 (Homo sapiens) (UniProt Q13153). Kind of data set: Inhibition of wild-type human partial length PAK1 (S149 to H545 residues) expressed in Escherichia coli BL21 assessed as residual activity at 1000 nM after 30 mins by Kinomescan method relative to control.
The species entered for the next data set is Homo sapiens. In words: Inhibition of human partial length FLT3 ITD/D835V double mutant expressed in Escherichia coli BL21 assessed as residual activity at 1000 nM after 30 mins by Kinomescan method relative to control. In outline:
(§2)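 KINOMEscan binding panel of 456 kinases, with the test compound at a single concentration of 1 µM. Read-out is Percent Control.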

Data set [19] concerns the target Membrane-associated tyrosine- and threonine-specific cdc2-inhibitory kinase (Homo sapiens) (UniProt Q99640). In words: Inhibition of wild-type human partial length PKMYT1 (A88 to G366 residues) expressed in Escherichia coli BL21 assessed as residual activity at 1000 nM after 30 mins by Kinomescan method relative to control.
For data set [20], the system named is Epidermal growth factor receptor (Homo sapiens), P00533 [L861Q]. Kind of data set: Inhibition of human partial length EGFR L861Q mutant (R669 to V1011 residues) expressed in Escherichia coli BL21 assessed as residual activity at 1000 nM after 30 mins by Kinomescan method relative to control. In outline: as §2
Data set [21] has as its target Dual specificity tyrosine-phosphorylation-regulated kinase 1A (Homo sapiens) (UniProt Q13627). In words: Inhibition of wild-type human partial length DYRK1A (H129 to S509 residues) expressed in HEK293 cells assessed as residual activity at 1000 nM after 30 mins by Kinomescan method relative to control. The format is cell-based.

Sequence of Membrane-associated tyrosine- and threonine-specific cdc2-inhibitory kinase (Homo sapiens) (Q99640 whole entry, the tested form may be a part): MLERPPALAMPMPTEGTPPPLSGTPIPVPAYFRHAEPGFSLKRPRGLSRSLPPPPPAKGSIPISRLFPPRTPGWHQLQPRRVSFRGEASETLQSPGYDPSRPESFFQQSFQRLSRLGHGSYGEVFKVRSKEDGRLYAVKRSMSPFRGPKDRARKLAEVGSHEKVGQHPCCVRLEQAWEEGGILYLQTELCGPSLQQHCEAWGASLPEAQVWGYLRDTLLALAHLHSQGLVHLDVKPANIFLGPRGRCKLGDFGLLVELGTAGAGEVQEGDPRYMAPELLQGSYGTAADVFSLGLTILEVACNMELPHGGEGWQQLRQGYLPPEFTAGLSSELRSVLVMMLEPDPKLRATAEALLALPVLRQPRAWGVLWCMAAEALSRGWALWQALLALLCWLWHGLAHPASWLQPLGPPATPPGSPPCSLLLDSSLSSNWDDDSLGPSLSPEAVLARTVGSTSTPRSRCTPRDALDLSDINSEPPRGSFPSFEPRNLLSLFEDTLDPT
Sequence of Cytoplasmic tyrosine-protein kinase BMX (Homo sapiens) (P51813 whole entry, the tested form may be a part): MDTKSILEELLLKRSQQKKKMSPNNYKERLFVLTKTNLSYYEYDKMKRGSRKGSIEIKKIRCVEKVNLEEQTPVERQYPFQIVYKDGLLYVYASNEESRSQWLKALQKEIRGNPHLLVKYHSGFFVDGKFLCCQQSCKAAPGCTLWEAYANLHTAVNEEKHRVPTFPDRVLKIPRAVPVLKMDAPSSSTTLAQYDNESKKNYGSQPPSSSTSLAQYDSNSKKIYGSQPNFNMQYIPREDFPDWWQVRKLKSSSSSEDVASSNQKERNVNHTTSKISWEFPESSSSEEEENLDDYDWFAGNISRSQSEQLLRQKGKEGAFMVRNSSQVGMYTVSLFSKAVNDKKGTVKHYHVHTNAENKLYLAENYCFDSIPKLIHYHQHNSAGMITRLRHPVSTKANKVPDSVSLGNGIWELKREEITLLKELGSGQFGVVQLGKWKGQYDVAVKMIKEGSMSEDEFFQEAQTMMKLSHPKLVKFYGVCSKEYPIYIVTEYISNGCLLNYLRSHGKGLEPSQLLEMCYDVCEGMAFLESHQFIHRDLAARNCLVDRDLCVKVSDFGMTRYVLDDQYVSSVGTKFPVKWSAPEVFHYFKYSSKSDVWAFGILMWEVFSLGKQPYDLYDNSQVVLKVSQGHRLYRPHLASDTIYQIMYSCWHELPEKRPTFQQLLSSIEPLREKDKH
Sequence of Misshapen-like kinase 1 (Homo sapiens) (Q8N4C8 whole entry, looked up, the tested form may be a part): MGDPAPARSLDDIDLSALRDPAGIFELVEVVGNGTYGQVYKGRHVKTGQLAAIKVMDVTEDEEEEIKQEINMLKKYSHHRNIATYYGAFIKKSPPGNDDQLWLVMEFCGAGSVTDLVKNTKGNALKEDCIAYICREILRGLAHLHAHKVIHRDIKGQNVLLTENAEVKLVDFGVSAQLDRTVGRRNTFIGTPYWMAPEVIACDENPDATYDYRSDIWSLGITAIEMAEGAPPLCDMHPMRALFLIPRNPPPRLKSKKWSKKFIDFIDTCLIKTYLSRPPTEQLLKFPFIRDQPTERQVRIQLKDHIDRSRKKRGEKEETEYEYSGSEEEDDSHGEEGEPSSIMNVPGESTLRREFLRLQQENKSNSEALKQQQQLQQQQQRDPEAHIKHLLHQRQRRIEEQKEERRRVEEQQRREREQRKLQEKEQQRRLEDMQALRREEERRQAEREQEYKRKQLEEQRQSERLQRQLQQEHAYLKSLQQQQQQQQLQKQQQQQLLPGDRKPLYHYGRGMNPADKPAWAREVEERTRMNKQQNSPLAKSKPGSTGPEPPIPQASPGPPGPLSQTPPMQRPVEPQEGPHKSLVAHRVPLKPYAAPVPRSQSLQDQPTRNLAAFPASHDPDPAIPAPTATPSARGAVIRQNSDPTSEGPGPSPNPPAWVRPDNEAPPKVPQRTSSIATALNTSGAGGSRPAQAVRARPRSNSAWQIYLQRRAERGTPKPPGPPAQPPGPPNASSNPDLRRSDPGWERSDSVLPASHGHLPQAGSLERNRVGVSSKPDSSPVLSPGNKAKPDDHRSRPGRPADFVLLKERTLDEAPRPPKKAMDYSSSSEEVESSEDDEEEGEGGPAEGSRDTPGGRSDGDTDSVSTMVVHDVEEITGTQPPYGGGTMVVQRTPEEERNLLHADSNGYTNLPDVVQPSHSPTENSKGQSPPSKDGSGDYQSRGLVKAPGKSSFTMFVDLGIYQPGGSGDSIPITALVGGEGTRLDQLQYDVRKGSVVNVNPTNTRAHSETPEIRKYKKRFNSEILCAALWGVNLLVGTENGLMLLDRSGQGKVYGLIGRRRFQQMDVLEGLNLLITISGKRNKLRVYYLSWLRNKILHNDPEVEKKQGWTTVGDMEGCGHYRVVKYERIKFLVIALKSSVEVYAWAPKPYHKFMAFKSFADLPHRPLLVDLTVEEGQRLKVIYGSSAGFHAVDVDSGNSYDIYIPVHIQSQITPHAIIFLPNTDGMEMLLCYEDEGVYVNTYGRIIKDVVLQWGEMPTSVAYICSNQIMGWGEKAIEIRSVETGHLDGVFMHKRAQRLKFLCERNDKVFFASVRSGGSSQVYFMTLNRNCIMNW
Sequence of Ephrin type-A receptor 4 (Homo sapiens) (P54764 whole entry, the tested form may be a part): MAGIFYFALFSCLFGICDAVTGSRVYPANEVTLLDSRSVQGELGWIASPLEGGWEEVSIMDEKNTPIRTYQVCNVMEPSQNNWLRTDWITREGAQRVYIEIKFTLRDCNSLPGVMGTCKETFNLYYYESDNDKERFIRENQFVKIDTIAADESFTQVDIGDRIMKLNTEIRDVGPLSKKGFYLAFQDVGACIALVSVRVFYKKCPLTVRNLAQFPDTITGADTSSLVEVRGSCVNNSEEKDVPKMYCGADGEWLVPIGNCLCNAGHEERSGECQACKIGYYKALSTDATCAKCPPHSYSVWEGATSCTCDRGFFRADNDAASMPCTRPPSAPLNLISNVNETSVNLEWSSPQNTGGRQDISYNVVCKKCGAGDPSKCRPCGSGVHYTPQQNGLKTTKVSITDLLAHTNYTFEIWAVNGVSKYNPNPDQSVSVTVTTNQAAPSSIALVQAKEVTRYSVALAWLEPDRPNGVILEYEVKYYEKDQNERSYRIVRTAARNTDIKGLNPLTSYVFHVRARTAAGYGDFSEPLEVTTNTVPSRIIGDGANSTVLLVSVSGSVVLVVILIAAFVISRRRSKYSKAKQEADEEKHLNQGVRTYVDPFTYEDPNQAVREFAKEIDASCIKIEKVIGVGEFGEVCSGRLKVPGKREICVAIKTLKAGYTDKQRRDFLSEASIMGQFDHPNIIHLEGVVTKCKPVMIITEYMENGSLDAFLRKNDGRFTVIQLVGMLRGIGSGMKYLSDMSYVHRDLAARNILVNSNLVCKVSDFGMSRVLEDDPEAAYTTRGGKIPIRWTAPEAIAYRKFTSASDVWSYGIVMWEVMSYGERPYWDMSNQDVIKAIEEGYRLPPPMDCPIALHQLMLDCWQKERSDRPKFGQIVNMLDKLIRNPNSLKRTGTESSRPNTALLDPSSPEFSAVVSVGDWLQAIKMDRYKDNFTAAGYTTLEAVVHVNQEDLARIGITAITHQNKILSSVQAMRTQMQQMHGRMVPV
Sequence of Phosphatidylinositol 4,5-bisphosphate 3-kinase catalytic subunit beta isoform (Homo sapiens) (P42338 whole entry, looked up, the tested form may be a part, canonical isoform): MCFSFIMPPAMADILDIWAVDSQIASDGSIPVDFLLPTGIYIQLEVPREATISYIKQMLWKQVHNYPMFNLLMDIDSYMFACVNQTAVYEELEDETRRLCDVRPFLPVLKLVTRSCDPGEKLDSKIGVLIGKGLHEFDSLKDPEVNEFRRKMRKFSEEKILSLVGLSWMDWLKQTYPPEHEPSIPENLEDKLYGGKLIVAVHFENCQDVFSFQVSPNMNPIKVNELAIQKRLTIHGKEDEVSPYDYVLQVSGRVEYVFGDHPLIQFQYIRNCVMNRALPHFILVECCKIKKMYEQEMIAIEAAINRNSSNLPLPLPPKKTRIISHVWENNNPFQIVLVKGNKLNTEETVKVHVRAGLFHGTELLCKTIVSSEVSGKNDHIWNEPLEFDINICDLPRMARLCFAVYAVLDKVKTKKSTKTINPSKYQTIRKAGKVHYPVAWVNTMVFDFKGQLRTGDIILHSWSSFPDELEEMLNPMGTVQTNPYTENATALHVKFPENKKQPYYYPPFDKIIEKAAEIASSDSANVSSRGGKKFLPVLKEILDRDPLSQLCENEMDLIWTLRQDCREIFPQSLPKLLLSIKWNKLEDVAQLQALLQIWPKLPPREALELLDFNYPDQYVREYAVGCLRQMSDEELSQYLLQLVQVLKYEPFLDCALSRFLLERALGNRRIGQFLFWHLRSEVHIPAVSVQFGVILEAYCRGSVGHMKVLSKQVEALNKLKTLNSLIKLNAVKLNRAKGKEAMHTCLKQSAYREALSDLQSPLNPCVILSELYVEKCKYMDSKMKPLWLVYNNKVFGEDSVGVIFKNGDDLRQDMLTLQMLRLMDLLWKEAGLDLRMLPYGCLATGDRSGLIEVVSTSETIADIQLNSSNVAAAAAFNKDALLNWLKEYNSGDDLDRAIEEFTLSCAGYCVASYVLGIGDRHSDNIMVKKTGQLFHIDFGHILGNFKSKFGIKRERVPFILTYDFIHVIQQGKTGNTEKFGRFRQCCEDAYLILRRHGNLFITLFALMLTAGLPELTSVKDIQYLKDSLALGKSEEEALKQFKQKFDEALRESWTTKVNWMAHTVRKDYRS

Consider `COc1cc(OC)c(Cl)c(N2Cc3cnc(Nc4ccc(F)cc4)nc3N(C3CCN(C(=O)/C=C/CN(C)C)CC3)C2=O)c1Cl`, for which the Activity in data set [1] came to 82%; in data set [2] it was 100%; in data set [3], 100%; in [4] it was 85%; in data set [5], 96%; in data set [6] it was 99%. Also, the Activity amounted to 100% in data set [7]; 94% in [8]; 82% in data set [9]; 98% in data set [10]; 100% in data set [11]; 89% in data set [12]. Further, the Activity in [13] amounted to 100%; in data set [14], 100%; in [15] it was 100%; in data set [16] it was 93%; in [18], 100%; in the data set listed under Homo sapiens, 98%. The figures for the Activity in data set [19], in data set [20] and in data set [21] were 100%, 87% and 98%, respectively. Besides, the activity at 0.5 h, 1 µM in [17] came out at 7.3%.

For the origin of these results see ChEMBL document CHEMBL4043093, “2-Oxo-3, 4-dihydropyrimido[4, 5-d]pyrimidinyl derivatives as new irreversible pan fibroblast growth factor receptor (FGFR) inhibitors” (Eur J Med Chem, 2017).
